Here are results for eight compounds from ChEMBL document CHEMBL4665801, “Pyrazole-Based Lactate Dehydrogenase Inhibitors with Optimized Cell Activity and Pharmacokinetic Properties” (J Med Chem, 2020).

A word on the IC50: it is the concentration that gives 50% inhibition. The term Vdss denotes a proportionality between amount in the body and measured concentration, not a real space. Low readings indicate little distribution into tissue, high ones wide distribution into tissue. Usually Cmax stands for the highest concentration seen after dosing. In general, Kd refers to the equilibrium constant for the complex coming apart.

Data set [1] concerns Mus musculus. Briefly: In vivo inhibition of LDH in human A673 cells xenografted athymic nude CrTac:NCr-Foxn1nu mouse assessed as reduction in tumor LDH activity at 50 mg/kg, iv after 1 hr by NADH-based UV-VIS spectrometric method relative to control. Format: functional, organism-based. The method in brief: (§1)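 Female athymic nude mice carried SQ A673 flank xenografts (2 million cells) and received a single IV dose of 50 mg/kg in PBS-based vehicle. Four mice per time point were sacrificed at 1, 3, 6 and 24 h. Frozen tumor (10–50 mg) was pulverized and lysed in PBS pH 7.4 with 0.1% Triton X-100 on ice for 1 h. Cleared lysate (10–20 μg) was assayed with 10 mM pyruvate and 0.3 mM final NADH, reading NADH oxidation at 340 nm at 37 °C.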
Background: A xenograft is tissue or cells of one species grown in another, often human tumour cells in immunodeficient mice.

Data set [2] concerns the target T1, L-lactate dehydrogenase A chain (Homo sapiens, UniProt P00338). Briefly: Inhibition of LDHA in human A673 cells assessed as decrease in lactate production incubated for 2 hrs by lactate oxidase-coupled fluorescence based assay. Format: cell-based.
Data set [3] concerns Mus musculus. As to the kind of experiment: In vivo inhibition of LDH in human A673 cells xenografted athymic nude CrTac:NCr-Foxn1nu mouse assessed as reduction in tumor LDH activity at 50 mg/kg, iv after 6 hrs by UV-VIS spectrometric method relative to control. Format: functional. The method in brief: as §1
Data set [4] deals with T1, L-lactate dehydrogenase A chain. Briefly: Inhibition of LDHA in human MIA PaCa-2 cells assessed as decrease in lactate production incubated for 2 hrs by lactate oxidase-coupled fluorescence based assay. The format is cell-based.
The target is the same in data set [5]. Briefly: Inhibition of recombinant human LDHA using sodium pyruvate as substrate preincubated for 5 mins followed by diaphorase/resazurin addition and measured after 20 mins by fluorescence based assay. In general terms: Resazurin is reduced to fluorescent resorufin, in cell work by metabolically active cells.
Data set [6] deals with A673. As to the kind of experiment: Cytotoxicity against human A673 cells assessed as reduction in cell viability after 48 hrs by CellTiter-Glo assay. Format: functional, cell-based. The settings on record: A673, 48 h.
The species entered for data set [7] is Sus scrofa. As to the kind of experiment: Inhibition of porcine heart MDH using malic acid as substrate preincubated for 10 mins followed by substrate addition and measured after 5 mins by resazurin based fluorescence based assay. The settings on record: time 15.0 min.
In data set [8] the test system is MIA PaCa-2. As to the kind of experiment: Cytotoxicity against human MIA PaCa-2 cells assessed as reduction in cell viability after 48 hrs by CellTiter-Glo assay. The format is functional, cell-based. The settings on record: MIA PaCa-2, 48 h. On the technique in general: ATP-based viability assays read luminescence as a measure of living cells.
Data set [9] concerns the target T1, L-lactate dehydrogenase A chain. Briefly: Inhibition of GS[HiBiT]GS-tagged LDHA (unknown origin) expressed in HEK-293T cells measured after 1 hr by […]. The format is cell-based. The method in brief: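 HEK293T cells were transiently transfected for 24 h with CMV-driven LDHA carrying a C-terminal GS[HiBiT]GS tag, then reseeded at 2500 cells/well in DPBS with Ca/Mg and 1 g/L glucose. […] Cells were lysed with NP40, and 11S (100 nM final) plus furimazine was added.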

Data set [10] has as its target L-lactate dehydrogenase B chain (Homo sapiens) (UniProt P07195). Briefly: Inhibition of recombinant human LDHB using sodium pyruvate as substrate preincubated for 5 mins followed by diaphorase/resazurin addition and measured after 20 mins by fluorescence based assay.
Data set [11] in a line: AUClast in CD-1 mouse at 10 mg/kg, iv and measured up to 24 hrs by LC/MS-MS analysis. Format: ADME, organism-based. The arrangement: route intravenous, dose 10 mg/kg, time <=24. Conditions: in vivo. The method in brief:
(§2)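 Male CD1 mice, about 6–8 weeks old and 20–30 g, received 10 mg/kg IV in 0.1 M NaOH in PBS adjusted to pH 7–8.5, made fresh on the day of dosing. Three mice per cohort. Blood was taken from the dorsal metatarsal vein at 5, 15, 30 min and 1, 2, 4, 8, 12, 24 h into heparin tubes. Plasma was spun at 4 °C, stored at –75 °C and analysed by LC–MS/MS. For IV dosing Cmax = C0.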

The nature of data set [12]: Volume of distribution at steady state in CD-1 mouse at 10 mg/kg, iv and measured up to 24 hrs by LC/MS-MS analysis. The format is ADME, organism-based. Conditions: in vivo. A digest of the protocol: as §2
Data set [13] in a line: AUClast in CD-1 mouse at 50 mg/kg, po and measured up to 24 hrs by LC/MS-MS analysis. Format: ADME, organism-based. Also on record: route oral, dose 50 mg/kg, time <=24. Conditions: in vivo. A digest of the protocol: (§3)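 Male CD1 mice, about 6–8 weeks old and 20–30 g, were dosed PO at 40 or 50 mg/kg in 0.1 M NaOH in PBS, pH 7–8.5, prepared the same day. Three mice per cohort. Dorsal metatarsal vein blood was collected into heparin at 15, 30 min and 1, 2, 4, 8, 12, 24 h. Plasma was spun at 4 °C, frozen at –75 °C and quantified by LC–MS/MS.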

Data set [14] is described as follows: Cmax in CD-1 mouse at 10 mg/kg, iv and measured up to 24 hrs by LC/MS-MS analysis. Format: ADME, organism-based. The arrangement: route intravenous, dose 10 mg/kg, time <=24. The settings on record: in vivo. The method in brief:
as §2

The nature of data set [15]: Terminal half life in CD-1 mouse at 10 mg/kg, iv and measured up to 24 hrs by LC/MS-MS analysis. The format is ADME, organism-based. The settings on record: in vivo. The method in brief: as §2
Data set [16] is described as follows: Terminal half life in CD-1 mouse at 50 mg/kg, po and measured up to 24 hrs by LC/MS-MS analysis. The format is ADME, organism-based. The settings on record: in vivo. The method in brief: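 Male CD1 mice, about 6–8 weeks old and 20–30 g, were dosed PO at 40 or 50 mg/kg in 0.1 M NaOH in PBS, pH 7–8.5, prepared the same day. Three mice per cohort. Plasma was spun at 4 °C, frozen at –75 °C and quantified by LC–MS/MS.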

Data set [17] in a line: Oral bioavailability in CD-1 mouse at 50 mg/kg and measured up to 24 hrs by LC/MS-MS analysis. The format is ADME, organism-based. The settings on record: in vivo. A digest of the protocol: as §3
Data set [18] is described as follows: Cmax in CD-1 mouse at 50 mg/kg, po and measured up to 24 hrs by LC/MS-MS analysis. The arrangement: route oral, dose 50 mg/kg, time <=24. Conditions: in vivo. The format is ADME, organism-based. The method in brief: as §3
Data set [19] can be described thus: In vivo inhibition of LDH in human A673 cells xenografted athymic nude CrTac:NCr-Foxn1nu mouse assessed as tumor residual LDH activity at 50 mg/kg, iv after 1 hr by UV-VIS spectrometric method relative to control. Format: functional. A digest of the protocol:
as §1

Data set [20] addresses T1, L-lactate dehydrogenase A chain. As to the kind of experiment: Binding affinity to human His-tagged LDHA by SPR analysis. The method in brief: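 SPR on a Mass-1 instrument gave K_D and k_off. Residence time τ was calculated as 1/k_off (s⁻¹).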

Each structure is given as a SMILES string. The source made the active and inactive calls. A value given as a limit tells only on which side of the number the result lay.

Chain of L-lactate dehydrogenase B chain (Homo sapiens) (P07195 2-334 limits assumed): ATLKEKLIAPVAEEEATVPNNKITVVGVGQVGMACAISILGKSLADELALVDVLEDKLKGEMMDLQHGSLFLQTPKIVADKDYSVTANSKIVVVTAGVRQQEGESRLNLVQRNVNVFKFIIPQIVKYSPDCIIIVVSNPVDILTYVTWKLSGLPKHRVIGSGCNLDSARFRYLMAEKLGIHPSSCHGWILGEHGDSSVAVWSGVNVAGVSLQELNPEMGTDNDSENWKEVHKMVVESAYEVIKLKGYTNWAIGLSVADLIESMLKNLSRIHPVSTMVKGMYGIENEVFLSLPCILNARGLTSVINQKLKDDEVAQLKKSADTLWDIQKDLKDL

As for `CCCC#Cc1cc(-c2nn(-c3nc(C(=O)O)cs3)c(CC3CC3)c2Cc2ccc(S(N)(=O)=O)c(F)c2)ccc1F`, the inhibition result in [1], in [3] and in data set [10] was “Active” each time. Moreover, the IC50 turned out to be 420 nM in [2]; 361 nM in data set [4]; 24 nM in data set [5]; 833 nM in data set [6]; 746 nM in [8]; 106 nM in [9]. In addition, the inhibition entry in data set [7] is “inactive”.

For `Cc1cnc(C#Cc2cc(-c3nn(-c4nc(C(=O)O)cs4)c(CC4CC4)c3Cc3ccc(S(N)(=O)=O)c(F)c3)ccc2F)s1`, the inhibition entry in data set [1], in data set [3] and in [10] was “Active” in each case. Also, the 50% inhibitory concentration (IC50) is 1320 nM in data set [2]; 1600 nM in [4]; 52 nM in [5]; 803 nM in data set [6]; 909 nM in data set [8]; 170 nM in [9]. The inhibition result in data set [7] was “inactive”. The values for the AUClast in data set [11] and in data set [13] were 1360 ng·h/mL and 2650 ng·h/mL, respectively. In addition, in data set [12], the Vdss stood at 17.9 L/kg. For the same compound, the Cmax is 3320 ng/mL in data set [14] and 2030 ng/mL in data set [18]. The “beta t1/2” value in data set [15] came to 4.9 h; in data set [16], 3.54 h. In addition, the F in [17] is listed as 39%.

For `NS(=O)(=O)c1ccc(Cc2c(-c3ccc(F)c(/C=C/C4CCCC4)c3)nn(-c3nc(C(=O)O)cs3)c2CC2CC2)cc1F`, the inhibition result in [1], in [3] and in data set [10] was “Active” each time. In addition, the IC50 in [2] is 371 nM; in [4] it was 149 nM; in [5], 74 nM; in data set [6], 488 nM; in data set [8] it was 454 nM; in data set [9] it was 108 nM. Moreover, the inhibition entry in data set [7] was “inactive”. The AUClast in data set [11] was found to be 2810 ng·h/mL; in data set [13], 9220 ng·h/mL. The compound further had a Vdss in [12] of 13.3 L/kg. For the same compound, the Cmax in data set [14] was 6440 ng/mL; in data set [18], 1200 ng/mL. Besides, the “beta t1/2” value amounted to 5.5 h in [15] and 3.1 h in data set [16]. The F in data set [17] is recorded as 83%.

As to `NS(=O)(=O)c1ccc(Cc2c(-c3cccc(C#Cc4ccc(C5CC5)s4)c3)nn(-c3nc(C(=O)O)cs3)c2CC2CC2)cc1F`, the inhibition entry in data set [1], in [3] and in data set [10] was “Active” each time. The IC50 in [2] amounted to 403 nM; in [4], 434 nM; in data set [5], 201 nM; in [6] it was 332 nM; in data set [8], 342 nM; in data set [9] it was 183 nM. In addition, the inhibition entry in [7] is “inactive”. In data set [19], the Activity is given as below 40%.

On to `NS(=O)(=O)c1ccc(Cc2c(-c3ccc(F)c(C#CC4CCCC4)c3)nn(-c3nc(C(=O)O)cs3)c2CC2CC2)cc1F`, for which the IC50 in data set [2] was found to be 509 nM; in data set [4], 333 nM; in data set [5], 22 nM; in data set [6] it was 100 nM; in [8] it was 314 nM; in data set [9], 112 nM. Also, the Kd in data set [20] was found to be 0.0193 nM. The inhibition result in data set [7] was “inactive”. For the same compound, the inhibition entry in [10] was “Active”.

With `C/C=C/c1cc(-c2nn(-c3nc(C(=O)O)cs3)c(CC3CC3)c2Cc2ccc(S(N)(=O)=O)c(F)c2)ccc1F`, the inhibition result in data set [1], in data set [3] and in data set [10] was “Active” in each case. For the same compound, the IC50 in data set [2] is 405 nM; in [4], 321 nM; in data set [5], 11 nM; in [6], 614 nM; in [8], 528 nM; in data set [9], 126 nM. In data set [7], the inhibition entry was “inactive”.

On to `NS(=O)(=O)c1ccc(Cc2c(-c3ccc(F)c(C#CCC4CCCC4)c3)nn(-c3nc(C(=O)O)cs3)c2CC2CC2)cc1F`, for which the IC50 in data set [2] came to 487 nM; in [4], 424 nM; in [5], 202 nM; in data set [6], 939 nM; in data set [8], 848 nM; in data set [9] it was 178 nM. In addition, the Kd in [20] stood at 0.123 nM. Besides, the inhibition entry in data set [7] is “inactive”. The inhibition entry in data set [10] was “Active”.

On to `Cc1ccc(C#Cc2cc(-c3nn(-c4nc(C(=O)O)cs4)c(CCC4CC4)c3Cc3ccc(S(N)(=O)=O)c(F)c3)ccc2F)s1`, for which the inhibition entry in data set [1], in [3] and in [10] was “Active” throughout. The IC50 in [2] worked out at 390 nM; in [4], 197 nM; in [5], 202 nM; in data set [6], 218 nM; in data set [8], 226 nM; in [9], 200 nM. The inhibition result in data set [7] is “inactive”. The AUClast in [11] is 6650 ng·h/mL; in data set [13] it was 12240 ng·h/mL. Besides, in [12], the Vdss came out at 2.5 L/kg. Besides, the Cmax in [14] was determined as 35300 ng/mL; in data set [18] it was 4730 ng/mL. The entries for the “beta t1/2” value in data set [15] and in [16] were 6.5 h and 3.2 h, respectively. Besides, in [17], the F stood at 37%.
